Sampled rows, rich in hits. Any-hit rate of the full collection: about 2.9%.
ABHD5-PLIN5 inh – blocks binding of human ABHD5 to perilipin-5 | Q00G26+Q8WTS1 | actives 0.78% (n = 360,000) | Split G. princeps luciferase complementation, luminescence, 4 h | inhibition, % at 4 µM;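 active = inhibition above the mean inhibition across every tested compound plus 3 SD, cut at about 22% in these data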;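 also: 0% = DMSO only wells and the 100% control is not disclosed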
APOBEC3G inh – blocks human APOBEC3G single-stranded DNA deamination; actives 0.28% (n = 330,000); inhibition, % at 20 µM; Q9HC16; AID 493012; recombinant A3G, ssDNA deamination FAM/TAMRA fluorescence;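 active = inhibition of at least 40% at 20 µM, with no more than 30% in the related APOBEC3A deaminase screen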;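 also: plate controls were DMSO wells with A3G for no effect and wells lacking A3G enzyme for full effect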
Target sequence (Q9HC16 whole entry, looked up): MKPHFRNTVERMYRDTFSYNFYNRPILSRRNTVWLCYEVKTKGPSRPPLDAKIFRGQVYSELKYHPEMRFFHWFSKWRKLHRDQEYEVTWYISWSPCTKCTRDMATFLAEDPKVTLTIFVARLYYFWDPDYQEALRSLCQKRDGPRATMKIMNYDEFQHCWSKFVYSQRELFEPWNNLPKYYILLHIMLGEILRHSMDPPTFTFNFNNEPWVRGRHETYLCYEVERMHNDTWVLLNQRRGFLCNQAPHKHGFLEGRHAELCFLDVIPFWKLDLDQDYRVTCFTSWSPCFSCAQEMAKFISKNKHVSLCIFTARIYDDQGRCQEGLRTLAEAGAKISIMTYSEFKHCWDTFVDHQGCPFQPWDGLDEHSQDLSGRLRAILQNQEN
APOBEC3A inh – blocks human APOBEC3A ssDNA deamination; P31941; recombinant A3A, FAM/TAMRA ssDNA deamination fluorescence; inhibition, % at 20 µM; actives 0.41% (n = 330,000);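 active = at least 40% inhibition at 20 µM here, with at most 30% in a related deaminase screen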;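 also: plate controls were A3A with DMSO for no effect and wells lacking A3A enzyme for full effect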
HCV NS3 hel inh – inhibitors of Hepatitis C virus NS3 helicase | NS3 helicase DNA unwinding, Cy5 molecular beacon fluorescence | inhibition, % at 10.9 µM | actives 0.56% (n = 290,000) | AID 1800;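 active = inhibition above the mean of all tested compounds plus 3 SD, set per campaign, cut at about 35% in these data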;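 also: 0% = DMSO wells and 100% = thioflavine S control wells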
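System: NS3 helicase fragment of HCV / Schedule: 1 h at 25 °C / Control set: DMSO alone as 0% and 110 µM thioflavine S as 100% / Reagent: Cy5/quencher beacon DNA duplex and ATP to start / Technique: Cy5 fluorescence / Replication: singlicate / Evaluation: % inhibition of end-to-start signal ratio versus controls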
core dimer inh – HCV core protein dimerization inhibition; TR-FRET GST/Flag-core106 dimerization, 1536-well; inhibition, % at 5 µM; actives 0.33% (n = 300,000); AID 1899;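 active = inhibition above the mean of all tested compounds plus 3 SD, set per screening campaign, cut at about 45% in these data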
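test system = GST/Flag-tagged HCV core106 proteins | probe or stimulus = Eu donor and XL665 acceptor anti-tag antibodies | times = compound-protein-antibody incubation 4 h at 22.5 °C | signal = TR-FRET, excitation 340 nm, emission 617 and 671 nm | measure = percent inhibition of core106 dimerization signal | controls = wells lacking GST-core106 and wells with excess unlabelled core106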
PRMT1 inh – PRMT1 (human) inhibition, primary screen. Q99873. actives 1.3% (n = 370,000). recombinant PRMT1, activity-based probe fluorescence polarization. AID 652257. inhibition, % at 2.79 µM;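 active = inhibition above about 21% made by adding two undisclosed values, limit read from the data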
NS3 hel confirm – confirmation of Hepatitis C virus NS3 helicase inhibitors | shares compounds with HCV NS3 hel inh | NS3 helicase DNA unwinding, Cy5 molecular beacon fluorescence | inhibition, % at 10.9 µM | actives 31% (n = 1,600);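 active = inhibition above the mean of all tested compounds plus 3 SD, cutoff set per campaign, cut at about 36% in these data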
FID counter trip – displaces DNA intercalator in HCV helicase counter-screen; shares compounds with HCV NS3 hel inh; DNA fluorescent intercalator displacement, fluorescence; inhibition, % at 7.9 µM; actives 4% (n = 1,600); AID 1945; in the data active = inhibition above about 37%;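 also: 0% = vehicle and 100% = reference compound; higher means more displacement of ethidium bromide from the DNA hairpin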
Starred values were filed as active, the others as inactive.

Results for Cn1cccc1Cc1nnc(SCC(=O)Nc2nc3ccccc3s2)n1CCc1ccccc1 ?
ABHD5-PLIN5 inh: 7; APOBEC3G inh: 0; APOBEC3A inh: 8; HCV NS3 hel inh: 52*; core dimer inh: -6; NS3 hel confirm: 5; FID counter trip: -21

Results for O=C(O)CN1C(=O)/C(=C/c2cccc(Cl)c2)Oc2ccccc21 ?
ABHD5-PLIN5 inh: 7; APOBEC3G inh: 1; APOBEC3A inh: 1; HCV NS3 hel inh: 54*; core dimer inh: -7; PRMT1 inh: -1; NS3 hel confirm: 59*; FID counter trip: -14

What do the screens show for `CCc1nnc(NC(=O)CCNC(=O)c2ccco2)s1`?
ABHD5-PLIN5 inh: 4; APOBEC3G inh: 7; APOBEC3A inh: 5; HCV NS3 hel inh: -1; core dimer inh: -3; PRMT1 inh: 2

How did CC1CCCCC1NC(=O)CSc1nnc(COc2ccc(Cl)cc2)o1 (stereo not drawn) do in these assays?
ABHD5-PLIN5 inh: -4; APOBEC3G inh: -7; APOBEC3A inh: -1; HCV NS3 hel inh: 3; core dimer inh: -3; PRMT1 inh: 3

Results for CN(C)C(=O)c1cccc(-c2cnc3c(NC=O)cc(-c4ccccc4F)cn23)c1 ?
ABHD5-PLIN5 inh: 13; PRMT1 inh: -1

What do the screens show for `CCn1cc(C(=O)O)c(=O)c2cc(F)c(N3CCN(C(=S)NC(=O)c4ccccc4Br)CC3)cc21`?
ABHD5-PLIN5 inh: 3; APOBEC3G inh: 3; APOBEC3A inh: -8; HCV NS3 hel inh: 50*; core dimer inh: 7; PRMT1 inh: -3; NS3 hel confirm: 12; FID counter trip: 1

What do the screens show for `COc1ccc(/C=C2\SC(=S)N(CCC(=O)Nc3cccc(C(=O)O)c3)C2=O)cc1`?
ABHD5-PLIN5 inh: -1; APOBEC3G inh: -4; APOBEC3A inh: -6; HCV NS3 hel inh: 39*; core dimer inh: -1; PRMT1 inh: -8; NS3 hel confirm: 52*; FID counter trip: 7

What do the screens show for `O=c1[nH]c(=O)n(C2OC(CO)C(O)C(O)C2O)cc1F` (stereo not drawn)?
PRMT1 inh: -1

How did O=C(NCc1ccco1)c1ccccc1-c1ccccc1 do in these assays?
ABHD5-PLIN5 inh: -7; APOBEC3G inh: 2; APOBEC3A inh: 0; HCV NS3 hel inh: -5; core dimer inh: 2; PRMT1 inh: 0

What do the screens show for `Cc1[nH]c(C)c(S(=O)(=O)N(Cc2ccccc2)C(C)(C)C)c1C(=O)N1CCCC1`?
ABHD5-PLIN5 inh: -1; APOBEC3G inh: 0; APOBEC3A inh: -3; HCV NS3 hel inh: 38*; core dimer inh: -7; PRMT1 inh: 2; NS3 hel confirm: -10; FID counter trip: -33

Results for O=C(COCc1ccncc1)N1CCN(c2ccc(F)cc2Cl)CC1 ?
PRMT1 inh: 2

How did O=C(O)c1cccc(NC(=S)N/N=C/c2ccccc2OCc2ccc(Br)cc2)c1 do in these assays?
ABHD5-PLIN5 inh: -10; APOBEC3G inh: -1; APOBEC3A inh: 2; HCV NS3 hel inh: 42*; core dimer inh: 31; PRMT1 inh: 11; NS3 hel confirm: 63*; FID counter trip: 4

Results for COc1ccc(C(=O)[C@H]2[C@H]3C(=O)N(c4ccc(C)cc4)C(=O)[C@H]3C3C=CC=NN32)cc1 (stereo partly drawn) ?
ABHD5-PLIN5 inh: -4; APOBEC3G inh: 1; APOBEC3A inh: 3; HCV NS3 hel inh: 60*; core dimer inh: 37; PRMT1 inh: -2; NS3 hel confirm: -16; FID counter trip: -19

Results for O=C(Oc1ccc(NC(=O)c2cc3c(cc2Br)OCO3)cc1)c1ccccc1 ?
ABHD5-PLIN5 inh: 9; APOBEC3G inh: -2; APOBEC3A inh: -1; HCV NS3 hel inh: 25; core dimer inh: 2; PRMT1 inh: 2; NS3 hel confirm: -10; FID counter trip: -6

Results for CCOc1ccccc1NC(=O)C(=O)CC(=O)c1ccc(OC)cc1 ?
ABHD5-PLIN5 inh: 0; APOBEC3G inh: -1; APOBEC3A inh: 5; HCV NS3 hel inh: 37*; core dimer inh: -38; PRMT1 inh: 5; NS3 hel confirm: -33; FID counter trip: -1

Assay outcomes (PubChem)
